# Test results from ChEMBL document CHEMBL2163334, “Discovery of highly potent and selective pan-Aurora kinase inhibitors with enhanced in vivo antitumor therapeutic index” (J Med Chem, 2012).
# Active and inactive are the calls of the source. No cut-off for these calls is given here.
# Tests used:
# [1] = tested on: Rattus norvegicus; assay: Toxicity in athymic nude rat bearing human HCT116 cells assessed as adverse effects at 2.5 mg/kg, iv administered QD for 4 days per week followed by 3 days off per week for 3 weeks; type: organism-based, HCT-116; parameters: dose 2.5 mg/kg, route intravenous; settings: in vivo
# Outline: (§1)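 Subcutaneous flank HCT-116 xenografts in nude rats; at Day 1 groups of 10 with mean tumor 301-306 mm³. Tail-vein iv in TPPW (2% Tween-80, 5% propylene glycol, 10% PG-400, 83% water) at 10 mL/kg, weight-adjusted: days 1,3,5,8,10,12,15,17,19 or days 1-4, 8-11, 15-18. Irinotecan control 100 mg/kg ip weekly ×3.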
# [2] = tested on: HCT-116; assay: Antitumor activity against human HCT116 cells xenografted in athymic nude rat assessed as tumor growth inhibition at 20 mg/kg, iv administered every other day from day 10 post tumor-injection for 3 weeks relative to vehicle treated control; type: functional; settings: read-out: TGI; outline: as §1
# [3] = AUC (0 to infinity) in Nu/Nu rat at 5 mg/kg, iv administered using TPPW as vehicle; type: ADME, organism-based; parameters: dose 5 mg/kg, route intravenous, time infinity; settings: plasma
# Outline: (§2)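 Plasma from K3 EDTA blood at 5, 15, 30 min, 1, 2, 4, 6, 24 h; acetonitrile extraction with internal standard, LC-MS/MS on C8 column, 5-95% ACN gradient with 0.05% formic acid.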
# [4] = target: T1, Aurora kinase B (Homo sapiens, UniProt Q96GD4); assay: Binding affinity to Aurora kinase B catalytic domain by competition binding assay
# [5] = Clearance in athymic Nu/Nu rat at 15 mg/kg, iv administered using TPPW as vehicle; type: ADME, organism-based; parameters: dose 15 mg/kg, route intravenous; settings: in vivo; outline: as §2
# [6] = Half life in Nu/Nu rat at 5 mg/kg, iv administered using TPPW as vehicle; type: ADME, organism-based; parameters: dose 5 mg/kg, route intravenous; settings: in vivo; outline: as §2
# [7] = tested on: HCT-116; assay: Antitumor activity against human HCT116 cells xenografted in athymic nude rat assessed as tumor growth inhibition at 5 mg/kg, iv administered QD for 4 days per week followed by 3 days off per week for 3 weeks; type: functional, organism-based; parameters: dose 5 mg/kg; outline: as §1
# [8] = AUC (0 to infinity) in Sprague-Dawley rat at 1 mg/kg, iv administered using PEG400/water as vehicle; type: ADME, organism-based; parameters: time infinity, dose 1 mg/kg, route intravenous; settings: plasma
# Outline: (§3)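 SD rats fasted overnight, given 1 mg/kg iv in PEG400/water (3:1, v/v); three per arm. Blood into K3 EDTA at 5, 15, 30 min, 1, 2, 4, 6, 24 h, spun at 4 °C; plasma extracted with six volumes acetonitrile plus internal standard and quantified by LC-MS/MS (C8 column, formic acid/ACN gradient).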
# [9] = Volume of distribution in Nu/Nu rat at 15 mg/kg, iv administered using TPPW as vehicle; type: ADME, organism-based; parameters: dose 15 mg/kg, route intravenous; settings: in vivo; outline: as §2
# [10] = target: T1, Aurora kinase B; assay: Inhibition of Aurora kinase B-mediated histone H3 Ser10 phosphorylation in human HCT116 cells after 2 hrs by sandwich ELISA; type: cell-based, HCT-116
# Outline: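 HCT-116 cells seeded 4 × 10⁴/well, 4-6 h at 37 °C, then arrested overnight (16-18 h) with nocodazole at 66 ng/mL final. Treated 2 h with nine-point 3-fold dilutions in DMSO; lysed with phosphatase inhibitor, phospho-H3 (Ser10) sandwich ELISA read at 450 nm. IC50 = 50% inhibition of phosphorylation; duplicate runs averaged.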
# [11] = target: T2, Aurora kinase A (Homo sapiens, UniProt O14965); assay: Inhibition of Aurora kinase A autophosphorylation in human HEK293 cells after 2 hrs by phosphor antibody readout assay; type: cell-based
# T2 sequence (O14965 whole entry): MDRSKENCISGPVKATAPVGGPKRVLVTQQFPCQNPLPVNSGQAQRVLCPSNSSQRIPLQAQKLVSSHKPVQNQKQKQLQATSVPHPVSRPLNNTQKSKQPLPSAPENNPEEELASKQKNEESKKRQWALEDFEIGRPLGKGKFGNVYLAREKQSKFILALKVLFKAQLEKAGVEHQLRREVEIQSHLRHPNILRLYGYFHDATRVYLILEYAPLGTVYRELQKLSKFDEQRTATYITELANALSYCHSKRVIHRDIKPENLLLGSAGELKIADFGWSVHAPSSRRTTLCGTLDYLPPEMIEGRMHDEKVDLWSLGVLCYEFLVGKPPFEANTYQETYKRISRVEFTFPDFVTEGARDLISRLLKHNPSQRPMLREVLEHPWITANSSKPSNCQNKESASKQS
# [12] = Half life in Nu/Nu rat at 50 mg/kg, iv administered using TPPW as vehicle; type: ADME, organism-based; parameters: dose 50 mg/kg, route intravenous; settings: in vivo; outline: as §2
# [13] = Protein binding in plasma; type: ADME, cell-free; settings: read-out: PPB
# [14] = Volume of distribution in Sprague-Dawley rat at 1 mg/kg, iv administered using PEG400/water as vehicle; type: ADME, organism-based; parameters: dose 1 mg/kg, route intravenous; settings: in vivo; outline: as §3
# [15] = Clearance in athymic Nu/Nu rat at 5 mg/kg, iv administered using TPPW as vehicle; type: ADME, organism-based; parameters: dose 5 mg/kg, route intravenous; settings: in vivo; outline: as §2
# [16] = AUC (0 to infinity) in Nu/Nu rat at 50 mg/kg, iv administered using TPPW as vehicle; type: ADME, organism-based; parameters: time infinity, dose 50 mg/kg, route intravenous; settings: plasma; outline: as §2
# [17] = tested on: HCT-116; assay: Antitumor activity against human HCT116 cells xenografted in athymic nude rat assessed as tumor growth inhibition at 10 mg/kg, iv administered every other day from day 10 post tumor-injection for 3 weeks relative to vehicle treated control; type: functional; settings: read-out: TGI; outline: as §1
# [18] = tested on: HCT-116; assay: Antitumor activity against human HCT116 cells xenografted in athymic nude rat assessed as tumor stasis at 20 mg/kg, iv administered every other day from day 10 post tumor-injection for 3 weeks […]; type: functional, organism-based; parameters: dose 20 mg/kg
# Outline: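 HCT-116 flank xenografts in nude rats, groups of 10 at mean 301-306 mm³; iv tail-vein dosing in TPPW at 10 mL/kg on days 1,3,5,8,10,12,15,17,19; tumors followed after dosing stopped, study ending day 42 or day 60.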
# [19] = Half life in Nu/Nu rat at 15 mg/kg, iv administered using TPPW as vehicle; type: ADME, organism-based; parameters: dose 15 mg/kg, route intravenous; settings: in vivo; outline: as §2
# [20] = target: T2, Aurora kinase A; assay: Binding affinity to Aurora kinase A catalytic domain by competition binding assay
# [21] = tested on: Rattus norvegicus; assay: Toxicity in athymic nude rat bearing human HCT116 cells assessed body weight loss up to 20 mg/kg, iv administered every other day from day 10 post tumor-injection for 3 weeks; type: organism-based, HCT-116; parameters: dose 20 mg/kg, route intravenous; settings: in vivo, 504 h; outline: as §1
# [22] = tested on: HCT-116; assay: Antitumor activity against human HCT116 cells xenografted in athymic nude rat assessed as tumor growth inhibition at 2.5 mg/kg, iv administered QD for 4 days per week followed by 3 days off per week for 3 weeks; type: functional, organism-based; parameters: dose 2.5 mg/kg; outline: as §1
# [23] = tested on: HCT-116; assay: Antitumor activity against human HCT116 cells xenografted in iv dosed athymic nude rat assessed as tumor growth inhibition administered every other day from day 10 post tumor-injection for 3 weeks relative to vehicle treated control; type: functional, organism-based; outline: as §1
# [24] = target: T1, Aurora kinase B; assay: Inhibition of Aurora kinase B in human HCT116 cells assessed as induction of 8N polyploidy; type: cell-based; settings: HCT-116
# [25] = AUC (0 to infinity) in Nu/Nu rat at 15 mg/kg, iv administered using TPPW as vehicle; type: ADME, organism-based; parameters: dose 15 mg/kg, route intravenous, time infinity; settings: plasma; outline: as §2
# [26] = tested on: Rattus norvegicus; assay: Toxicity in athymic nude rat bearing human HCT116 cells assessed as adverse effects at 5 to 10 mg/kg, iv administered QD for 4 days per week followed by 3 days off per week for 3 weeks; type: organism-based, HCT-116; parameters: dose 5-10 mg/kg, route intravenous; settings: in vivo; outline: as §1
# [27] = Half life in Sprague-Dawley rat at 1 mg/kg, iv administered using PEG400/water as vehicle; type: ADME, organism-based; parameters: dose 1 mg/kg, route intravenous; settings: in vivo; outline: as §3
# [28] = tested on: HCT-116; assay: Antitumor activity against human HCT116 cells xenografted in athymic nude rat assessed as tumor growth inhibition at 5 mg/kg, iv administered every other day from day 10 post tumor-injection for 3 weeks relative to vehicle treated control; type: functional; settings: read-out: TGI; outline: as §1
# T1 sequence (Q96GD4 whole entry, the tested form may be a part): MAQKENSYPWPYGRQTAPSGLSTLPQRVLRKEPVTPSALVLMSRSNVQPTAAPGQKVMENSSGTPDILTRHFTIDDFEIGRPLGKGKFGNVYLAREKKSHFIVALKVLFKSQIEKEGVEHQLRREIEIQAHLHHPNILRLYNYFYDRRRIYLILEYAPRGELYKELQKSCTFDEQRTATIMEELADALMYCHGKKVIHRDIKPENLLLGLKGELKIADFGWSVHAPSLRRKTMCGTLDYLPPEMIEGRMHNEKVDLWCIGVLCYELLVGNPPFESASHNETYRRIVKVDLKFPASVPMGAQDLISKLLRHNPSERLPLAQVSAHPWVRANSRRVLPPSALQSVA
smiles,measurement,setting,value
Cc1cc(Nc2nc(Sc3ccc(NC(=O)CN4CC[C@@H](C(=O)N5CCC(F)(F)C5)C4)cc3)nn3cccc23)n[nH]1,Activity,[1],Non-toxic
same,inhibition in vivo at 20 mg/kg,[2],85%
same,AUC(0-inf),[3],7.7 µM·h
same,Kd,[4],1.7 nM
same,clearance,[5],12.5 mL/min/kg
same,half-life,[6],66 min
same,TGI,[7],Active
same,AUC(0-inf),[8],1.4 µM·h
same,Vd,[9],0.8 L/kg
same,IC50,[10],6.1 nM
same,IC50,[11],1 nM
same,half-life,[12],174 min
same,fraction unbound,[13],0.01
same,Vd,[14],7 L/kg
same,clearance,[15],19.2 mL/min/kg
same,AUC(0-inf),[16],181 µM·h
same,inhibition in vivo at 10 mg/kg,[17],60%
same,Activity,[18],Active
same,half-life,[19],222 min
same,Kd,[20],5.8 nM
same,Activity,[21],Non-toxic
same,TGI,[22],Active
same,TGI,[23],Active
same,inhibition,[24],Dose-dependent effect
same,AUC(0-inf),[25],34.4 µM·h
same,Activity,[26],Non-toxic
same,half-life,[27],1050 min
same,inhibition in vivo at 5 mg/kg,[28],45%
